Experimental data as given in ChEMBL document CHEMBL1148697, “Synthesis and evaluation of new arylbenzo[b]thiophene and diarylthiophene derivatives as inhibitors of the NorA multidrug transporter of Staphylococcus aureus” (2007).
≈ marks a conversion by molar mass, not a printed value.

What was measured:
Type in all cases: functional
MCF7 [1] = assay: Cytotoxicity against MCF7 cells at 10 uM; conditions: Homo sapiens
Procedure, shortened: (§1)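 Cytotoxicity tested in KB, MCF7 and MCF7R cells with compounds at 10⁻⁵ M.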

KB [2] = assay: Cytotoxicity against KB cells at 10 uM; conditions: Homo sapiens; procedure, shortened: as §1
MCF7R [3] = assay: Cytotoxicity against MCF7R cells at 10 uM; conditions: Homo sapiens; procedure, shortened: as §1
Staphylococcus aureus [4] = assay: Effect on ethidium bromide efflux in quinolone/macrolide-resistant Staphylococcus aureus NorA by measuring remaining initial ethidium concentration at 20 mg/L after 10 mins
Procedure, shortened: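 S. aureus NorA 1199B grown in LB at 37 °C to A660 0.7–0.8, then loaded with EtBr (10 mg/L) plus CCCP (20 mg/L) for 10 min at 37 °C. Cells spun and resuspended in LB at 37 °C without EtBr, inhibitor added at resuspension. Fluorescence read continuously for 10 min and expressed as percentage of initial fluorescence. At least three experiments.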

Staphylococcus aureus [5] = assay: Increase in ciprofloxacine uptake in quinolone/macrolide-resistant Staphylococcus aureus […] at 20 mg/L after 10 mins
Procedure, shortened: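 Cells grown in LB to OD660 0.7–0.8, washed twice and concentrated 20-fold in 100 mM phosphate pH 7.2 with 1 mM MgSO4 and 0.4% glucose. Preincubated 5 min at 37 °C, then ciprofloxacin 10 mg/L added. Samples spun through silicone oil, pellets lysed in glycine–HCl pH 3.0 at 100 °C for 10 min. Fluorescence (ex 242/em 487 nm) read against a lysate standard curve, as ng per 10⁹ CFU.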

Bacillus subtilis = assay: Effect on ethium bromide efflux in Bacillus subtilis at 20 mg/L after 10 mins
Procedure, shortened: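 B. subtilis ΔΔ (bmr::cat blt::erm) carried plasmid pBEV, which expresses NorA from a strong promoter. Cells were transferred into PBS pH 7.2 with 0.5% glucose at 37 °C. They were loaded with EtBr (10 mg/L) plus CCCP (20 mg/L) for 10 min at 37 °C, spun down and resuspended in LB without EtBr, adding the inhibitor at that point. Fluorescence was recorded continuously for 10 min and expressed as % of initial. Each experiment was done at least three times.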

Staphylococcus aureus [6] = assay: Increase in ciprofloxacine uptake in quinolone/macrolide-susceptible Staphylococcus aureus 1199 at 20 mg/L after 10 mins
Procedure, shortened: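 Silicone-oil uptake assay. Cells were grown in LB to OD660 0.7–0.8, washed, and concentrated 20-fold in 100 mM phosphate pH 7.2 with 1 mM MgSO₄ and 0.4% glucose. After 5 min at 37 °C, ciprofloxacin was added at 10 mg/L. Timed samples were spun through silicone oil and the pellets lysed in 0.1 M glycine–HCl pH 3.0 at 100 °C for 10 min. Lysate fluorescence (ex 242/em 487 nm) was read against a standard curve and reported as ng per 10⁹ CFU.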

Staphylococcus aureus [7] = assay: Antibacterial activity against quinolone/macrolide-susceptible Staphylococcus aureus ATCC 25923
Procedure, shortened: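 MIC by twofold serial dilution in Mueller–Hinton broth with 10⁶ CFU/mL inoculum. Read as the lowest concentration with no visible growth after 18 h at 37 °C. Run in triplicate.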

Staphylococcus aureus [8] = assay: Antibacterial activity against quinolone/macrolide-susceptible Staphylococcus aureus ATCC 25923 assessed as growth
Procedure, shortened: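 Single-concentration growth screen: compound added from DMSO solution to a final 100 mg/L in MH medium with 10⁶ CFU/mL bacteria. Incubated at 37 °C with growth read at 650 nm after 1, 2, 8 and 24 h. Ampicillin was the positive control and DMSO the negative control. Scored ++ for no growth, + for growth <10% of the negative control, – otherwise.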

MCF7R [9] = assay: Cytotoxicity against MCF7R cells at 0.25 nM; conditions: Homo sapiens
KB [10] = assay: Cytotoxicity against KB cells at 0.25 nM; conditions: Homo sapiens
MCF7 [11] = assay: Cytotoxicity against MCF7 cells at 0.25 nM; conditions: Homo sapiens

Row | Compound | inhibition at 10 µM (MCF7 [1]) | inhibition at 10 µM (KB [2]) | inhibition at 10 µM (MCF7R [3]) | other results
1 | COC(=O)/C(=C/c1c(-c2ccc(C#N)cc2)sc2ccccc12)NC(=O)c1ccccc1 | 0% | 24% |  | 
2 | O=Cc1c(-c2ccccc2)sc2ccccc12 | 51% | 42% | 37% | Remaining ethidium fluorescence (% of initial) (Staphylococcus aureus [4]): 72%; Activity (Staphylococcus aureus [5]): 0.07 a.u.; Activity (Bacillus subtilis): 5%; Activity (Staphylococcus aureus [6]): 0.08 a.u.
3 | O=Cc1c(-c2cccnc2)sc2ccccc12 | 3% | 18% | 0% | Remaining ethidium fluorescence (% of initial) (Staphylococcus aureus [4]): 72%
4 | N#Cc1c(-c2cccc(Cl)c2)sc2ccccc12 | 36% | 23% | 20% | 
5 | FC(F)(F)COc1c(-c2cccnc2)sc2ccccc12 |  |  |  | MIC (Staphylococcus aureus [7]): 100 µg/mL (≈ 323 µM)
6 | N#Cc1ccccc1-c1sc2ccccc2c1OCC(F)(F)F | 49% | 56% | 39% | 
7 | N#Cc1ccccc1-c1c(OCC(F)(F)F)sc2ccccc12 | 92% | 100% | 97% | 
8 | O=Cc1c(-c2ccccc2)oc2ccccc12 | 47% | 67% | 37% | Remaining ethidium fluorescence (% of initial) (Staphylococcus aureus [4]): 72%
9 | N#Cc1ccccc1-c1sc2ccccc2c1C=O | 38% | 51% | 33% | 
10 | COc1ccsc1-c1ccccc1C#N | 17% | 11% | 4% | 
11 | O=Cc1ccsc1-c1ccccc1 | 16% | 33% | 0% | 
12 | COc1cc(-c2cccnc2)sc1-c1cccnc1 |  |  |  | MIC (Staphylococcus aureus [7]): 100 µg/mL (≈ 373 µM)
13 | COc1ccc(-c2sc3ccccc3c2C=O)cc1 | 62% | 89% | 80% | 
14 | O=Cc1c(-c2ccc(C(F)(F)F)cc2)sc2ccccc12 | 73% | 88% | 59% | 
15 | O=Cc1c(-c2ccc(Cl)cc2)sc2ccccc12 | 69% | 67% | 35% | 
16 | COc1c(-c2cccnc2)sc2ccccc12 |  |  |  | MIC (Staphylococcus aureus [7]): 100 µg/mL (≈ 414 µM)
17 | N#Cc1sc2ccccc2c1-c1cccnc1 | 18% | 37% | 22% | 
18 | COc1cc(-c2cccc(C(F)(F)F)c2)sc1-c1cccnc1 | 0% | 7% | 0% | 
19 | N#Cc1c(-c2ccc(Cl)cc2)sc2ccccc12 | 27% | 29% | 18% | 
20 | COC(=O)C(Cc1c(-c2ccc(C#N)cc2)sc2ccccc12)NC(=O)c1ccccc1 (racemic) | 12% | 35% | 32% | Activity (Staphylococcus aureus [8]): <10%
21 | CC(=O)O[C@@]12CO[C@@H]1C[C@H](O)[C@@]1(C)C(=O)[C@H](O)C3=C(C)[C@@H](OC(=O)[C@H](O)[C@@H](NC(=O)OC(C)(C)C)c4ccccc4)C[C@@](O)([C@@H](OC(=O)c4ccccc4)[C@H]21)C3(C)C [DOCETAXEL] |  |  |  | inhibition at 0.00025 µM (MCF7R [9]): 4%; inhibition at 0.00025 µM (KB [10]): 87%; inhibition at 0.00025 µM (MCF7 [11]): 31%
22 | COC(=O)[C@H]1[C@H]2C[C@@H]3c4[nH]c5cc(OC)ccc5c4CCN3C[C@H]2C[C@@H](OC(=O)c2cc(OC)c(OC)c(OC)c2)[C@@H]1OC [RESERPINE] |  |  |  | Remaining ethidium fluorescence (% of initial) (Staphylococcus aureus [4]): 72%
